STAT1 inh: inhibitors of IFN-gamma induced STAT1 signaling; NIH 3T3 STAT1-luciferase reporter, luminescence; inhibition, % at 5.5 µM; 200,000 tested, 0.35% active;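 active = inhibition above a set limit, the mean inhibition across all tested compounds plus 3 SD, cut at about 34% in these data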;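 note: 0% = IFN-gamma with DMSO and 100% = IFN-gamma with 300 µM nifuroxazide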
NF-kB expr up: NF-kB expression increase, human neuronal cells. 190,000 tested, 1.6% active. fold change at 12.5 µM. AID 1239. NF-kB reporter expression; hits give high values; in the data active = fold change above about 3.3
APP 5'UTR act: APP 5'UTR luciferase reporter activation; SH-SY5Y APP 5'UTR luciferase reporter, luminescence; zero percent = DMSO vehicle wells; activation, % at 2 µM; 190,000 tested, 1% active; AID 1276;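 active = activation above a set limit, based on mean plus 3 SD of controls, cut at about 140% in these data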
STAT3 act-1: increases IL-6 driven STAT3 reporter signal; U3A cells, IL-6 STAT3-luciferase reporter, luminescence; 100% = signal with IL-6 EC80 alone; activation (% of control), % at 5.6 µM; 190,000 tested, 0.91% active; AID 871;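 active = activation above the screen-wide mean of compound activation plus 3 SD, cut at about 130% in these data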;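 note: 0% = background luminescence of wells with medium and substrate only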
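Material: STAT3-luciferase reporter U3A cells. Controls: IL-6-treated wells, 100% activation. Read-out: % activation versus median of IL-6-stimulated wells. Probe or stimulus: IL-6 stimulus at 33 ng/mL final. Timing: compound 1 h, then IL-6 6 h at 37 °C. Signal: reporter luminescence signal.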
STAT1 act-1: increases IFN-gamma driven STAT1 reporter signal | AID 932 | 200,000 tested, 2.6% active | NIH 3T3 STAT1-luciferase reporter, luminescence; 100% = IFN-gamma alone, no compound | activation (% of control), % at 5.5 µM;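 active = activation above the screen-wide mean activation plus 3 SD, cut at about 130% in these data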;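 note: raw ratio to IFN-gamma control signal so 100% means no change and 0% no light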
STAT3 blocker: inhibitors of IL-6 induced STAT3 signaling; U3A cells, IL-6 STAT3-luciferase reporter, luminescence; host cell line lacks STAT1; inhibition, % at 5.5 µM; 190,000 tested, 0.89% active; AID 862;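 active = inhibition above the mean inhibition across all screened compounds plus 3 SD, cut at about 44% in these data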;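 note: 0% = DMSO only wells and 100% = 100 µM nifuroxazide control wells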
STAT3 act-2: STAT3 activation, confirmation assay | shares compounds with STAT3 act-1 | U3A STAT3-luciferase reporter, IL-6 potentiation, luminescence; U3A cells lack STAT1; 100 means same as IL-6 alone | potentiation (% of control), % at 5.7 µM | 1,200 tested, 64% active;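 active = percent activation of the STAT3 luciferase reporter above a set limit taken from the earlier primary screen, cut at about 130% in these data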;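 note: 0% = background signal of medium plus substrate and 100% = median of IL-6 with DMSO wells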
NFkB act STAT3ct: NF-kappaB activation in STAT3 activator counter-screen; shares compounds with STAT3 act-1; human cells, NF-kappaB reporter activation; activation (% of control), % at 5.7 µM; 1,200 tested, 11% active; AID 1309; in the data active = activation above about 120%;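 note: reporter induced by TNF-alpha stimulation; 100% = median of stimulated DMSO wells and 0% = no signal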
STAT1 act-2: activates STAT1, counter-screen to STAT3 activators. activation (% of control), % at 5.7 µM. shares compounds with STAT3 act-1. 1,200 tested, 13% active. NIH 3T3 STAT1-luciferase reporter, IFN-gamma, luminescence. AID 1318;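 active = activation above the solvent-only control well mean plus 3 SD, set per screening run, cut at about 120% in these data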;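 note: 100% = IFN-gamma with DMSO median signal so 100% means no change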
The depositor's hits bear a star. Only some compounds are listed: those with a hit (about 4.9% of all), similar ones and a draw of the others.

What do the screens show for `CSc1nnc2c3ccccc3c3ccccc3c2n1`?
STAT1 inh: 13; NF-kB expr up: 1.1; APP 5'UTR act: 1; STAT3 act-1: 162*; STAT1 act-1: 88; STAT3 blocker: -78; STAT3 act-2: 147*; NFkB act STAT3ct: 103; STAT1 act-2: 95

Results for CCOc1cc(N2CCOCC2)c(OCC)cc1NC(=O)COc1ncnc2ccccc12 ?
STAT1 inh: -6; NF-kB expr up: 1.1; APP 5'UTR act: -17; STAT3 act-1: 151*; STAT1 act-1: 106; STAT3 blocker: -50; STAT3 act-2: 154*; NFkB act STAT3ct: 107; STAT1 act-2: 104

How did CCCC(=O)Nc1ccc(-c2cnc(-c3ccc(NC(=O)CCC)cc3)nc2)cc1 do in these assays?
STAT1 inh: -7; NF-kB expr up: 0.89; APP 5'UTR act: -1; STAT3 act-1: 101; STAT1 act-1: 107; STAT3 blocker: -2

What do the screens show for `Cc1ccc(CN2CCN(/N=C/c3sccc3C)CC2)c(C)c1`?
STAT1 inh: -4; NF-kB expr up: 1; APP 5'UTR act: 9; STAT3 act-1: 95; STAT1 act-1: 103; STAT3 blocker: 9

What do the screens show for `COc1ccc(C2C(C(=O)c3cccs3)=C(O)C(=O)N2c2nncs2)cc1` (stereo not drawn)?
STAT1 inh: -1; NF-kB expr up: 1.4; APP 5'UTR act: 7; STAT3 act-1: 150*; STAT1 act-1: 101; STAT3 blocker: -51; STAT3 act-2: 129; NFkB act STAT3ct: 103; STAT1 act-2: 99

What do the screens show for `CC(C)(C)OC(=O)N/N=C/c1c[nH]c2ccccc12`?
STAT1 inh: -19; NF-kB expr up: 1.2; APP 5'UTR act: 14; STAT3 act-1: 139*; STAT1 act-1: 118; STAT3 blocker: -50; STAT3 act-2: 126; NFkB act STAT3ct: 119; STAT1 act-2: 120

What do the screens show for `COc1cc(NC(=O)c2cc(C3CC3)on2)c(OC)cc1Cl`?
STAT1 inh: 1; NF-kB expr up: 1.1; APP 5'UTR act: 1; STAT3 act-1: 159*; STAT1 act-1: 99; STAT3 blocker: -60; STAT3 act-2: 150*; NFkB act STAT3ct: 103; STAT1 act-2: 98

Results for Cc1cccc(NS(=O)(=O)c2c(C)noc2C)c1 ?
STAT1 inh: -1; NF-kB expr up: 1.1; APP 5'UTR act: -8; STAT3 act-1: 92; STAT1 act-1: 99; STAT3 blocker: 12

What do the screens show for `Cc1cc(C(=O)OCC(=O)Nc2cccnc2Cl)c2ccccc2n1`?
STAT1 inh: 2; NF-kB expr up: 1.6; APP 5'UTR act: 3; STAT3 act-1: 92; STAT1 act-1: 96; STAT3 blocker: 13

How did CN(C)c1cc(O)c(C(=S)Nc2ccccc2)c(N(C)C)c1 do in these assays?
STAT1 inh: -8; NF-kB expr up: 0.96; APP 5'UTR act: 19; STAT3 act-1: 146*; STAT1 act-1: 107; STAT3 blocker: -48; STAT3 act-2: 136*; NFkB act STAT3ct: 110; STAT1 act-2: 113

What do the screens show for `Cn1nc(-c2ccc(Cl)cc2)c2cc(C(=O)NCCN3CCOCC3)sc21`?
STAT1 inh: 12; NF-kB expr up: 0.73; STAT3 act-1: 145*; STAT1 act-1: 89; STAT3 blocker: -43; STAT3 act-2: 152*; NFkB act STAT3ct: 105; STAT1 act-2: 99

Results for COc1cc(C(=O)N/N=C(\C)Cc2ccccc2)cc(OC)c1OC ?
STAT1 inh: -5; NF-kB expr up: 2.6; APP 5'UTR act: -94; STAT3 act-1: 143*; STAT1 act-1: 104; STAT3 blocker: -56; STAT3 act-2: 95; NFkB act STAT3ct: 110; STAT1 act-2: 97

Results for CCOC(=O)c1[nH]c2ccccc2c1NC(=S)Nc1cc(C)ccc1C ?
STAT1 inh: 7; NF-kB expr up: 1.6; APP 5'UTR act: -14; STAT3 act-1: 155*; STAT1 act-1: 94; STAT3 blocker: -64; STAT3 act-2: 150*; NFkB act STAT3ct: 98; STAT1 act-2: 87

What do the screens show for `CC(=O)c1sc2nc(C)cc(C)c2c1N`?
STAT1 inh: -3; NF-kB expr up: 1.2; APP 5'UTR act: -10; STAT3 act-1: 89; STAT1 act-1: 100; STAT3 blocker: 20

Results for CCOc1ccc(-n2c(Cc3cc(=O)[nH]c(=O)[nH]3)nnc2SCC(=O)Nc2nnc(C)s2)cc1 ?
STAT1 inh: -7; NF-kB expr up: 1.1; APP 5'UTR act: 9; STAT3 act-1: 97; STAT1 act-1: 105; STAT3 blocker: 10

How did O=C(CSc1nnc2c3ccccc3c3ccccc3c2n1)Nc1ccccc1 do in these assays?
STAT1 inh: 13; NF-kB expr up: 1.7; APP 5'UTR act: 1; STAT3 act-1: 158*; STAT1 act-1: 88; STAT3 blocker: -55; STAT3 act-2: 162*; NFkB act STAT3ct: 105; STAT1 act-2: 92

What do the screens show for `CS(=O)(=O)Nc1cccc(C2=NN(S(C)(=O)=O)C(c3ccc4c(c3)OCO4)C2)c1` (stereo not drawn)?
STAT1 inh: -28; NF-kB expr up: 1.9; APP 5'UTR act: 9; STAT3 act-1: 113; STAT1 act-1: 125; STAT3 blocker: -12

Results for O=C(O)C(Cc1c[nH]c2ccccc12)N1Cc2ccccc2C1=O (stereo not drawn) ?
STAT1 inh: -12; APP 5'UTR act: -9; STAT3 act-1: 143*; STAT1 act-1: 110; STAT3 blocker: -44; STAT3 act-2: 137*; NFkB act STAT3ct: 114; STAT1 act-2: 114

What do the screens show for `COc1cccc(NC(=O)Nc2cc(C)ccc2F)c1`?
STAT1 inh: -20; NF-kB expr up: 1.5; APP 5'UTR act: 42; STAT3 act-1: 94; STAT1 act-1: 118; STAT3 blocker: 12

How did CCCCCc1ccc(-c2ccc(/C=C/C(N)=O)cc2)nc1 do in these assays?
STAT1 inh: -6; NF-kB expr up: 1.3; APP 5'UTR act: 11; STAT3 act-1: 86; STAT1 act-1: 105; STAT3 blocker: 19

What do the screens show for `O=C(Cc1cnc2ncnn2c1)N1CCc2c([nH]c3ccccc23)C1c1ccccc1F` (stereo not drawn)?
STAT1 inh: 8; NF-kB expr up: 1.8; APP 5'UTR act: 31; STAT3 act-1: 144*; STAT1 act-1: 91; STAT3 blocker: -49; STAT3 act-2: 140*; NFkB act STAT3ct: 104; STAT1 act-2: 102
